Among the data in ChEMBL document CHEMBL1149196 (J Med Chem, 2004) are Ki and Ratio values, retold here.

Test [1] concerns the target Norepinephrine transporter (Rattus norvegicus, UniProt Q9WTR4). In words: Ability to inhibit high affinity uptake of [3H]NE at Norepinephrine transporter (NET) using rat brain parietal/occipital cortex. Type of test: tissue-based. Summed up: (§1)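 Rat synaptosomal (P2) uptake: striatum for DAT, midbrain for SERT, parietal/occipital cortex for NET, in modified KRH pH 7.4 with nialamide. Drug preincubated 30 min at 4 °C, then 15 min at 37 °C. [3H]amine final ~5 nM (DA, 5-HT) or 9 nM (NE), 5 min uptake, stopped with cold Na-free buffer and filtered. Background from 0 °C tubes. IC50 converted to Ki by Cheng–Prusoff. Mean ± SE, ≥3 experiments.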

The target of test [2] is T1, Sodium-dependent serotonin transporter (Rattus norvegicus, UniProt P31652). Put plainly: (§2) Ability to inhibit high affinity uptake of [3H]-5-HT at Serotonin transporter (SERT) using rat midbrain. Type of test: tissue-based. A digest of the protocol:
as §1
Target sequence in this assay (P31652 whole entry): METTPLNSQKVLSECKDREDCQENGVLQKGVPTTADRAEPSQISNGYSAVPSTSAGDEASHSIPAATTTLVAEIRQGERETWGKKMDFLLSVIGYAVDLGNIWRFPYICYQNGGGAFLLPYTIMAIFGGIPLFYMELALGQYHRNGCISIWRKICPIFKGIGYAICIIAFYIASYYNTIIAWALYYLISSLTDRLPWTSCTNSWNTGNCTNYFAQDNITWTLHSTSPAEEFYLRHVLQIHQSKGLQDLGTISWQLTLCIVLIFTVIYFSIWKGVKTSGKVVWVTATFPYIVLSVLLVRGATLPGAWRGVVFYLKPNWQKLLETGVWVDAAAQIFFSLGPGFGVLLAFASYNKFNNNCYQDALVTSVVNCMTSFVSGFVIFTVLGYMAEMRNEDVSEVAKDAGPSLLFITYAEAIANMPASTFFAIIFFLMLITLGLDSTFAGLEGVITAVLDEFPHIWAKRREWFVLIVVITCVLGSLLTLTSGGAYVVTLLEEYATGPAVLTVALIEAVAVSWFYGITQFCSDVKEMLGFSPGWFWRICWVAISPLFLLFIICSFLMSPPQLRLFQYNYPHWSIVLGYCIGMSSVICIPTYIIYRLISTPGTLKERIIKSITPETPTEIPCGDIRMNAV

For test [3], the target named is Monoamine transporters; Norepinephrine & serotonin (Rattus norvegicus) (UniProt P31652+Q9WTR4). Put plainly: Ratio of affinity for Norepinephrine transporter to that of Serotonin transporter. Type of test: protein assay. A digest of the protocol: (§3)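 Ratios of Ki values from rat synaptosomal [3H]amine uptake inhibition at SERT (midbrain), DAT (striatum) and NET (parietal/occipital cortex). Ki came from IC50 via Cheng–Prusoff.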

Test [4] concerns the target Monoamine transporters; serotonin & dopamine (Rattus norvegicus) (UniProt P31652+P23977). Put plainly: Ratio of affinity for serotonin transporter to that of dopamine transporter. It is filed as protein assay. Summed up:
as §3

The target in test [5] is Sodium-dependent dopamine transporter (Rattus norvegicus, UniProt P23977). Put plainly: Ability to inhibit high affinity uptake of [3H]DA at Dopamine transporter (DAT) using rat brain striatum. Type of test: tissue-based. A digest of the protocol:
as §1

Test [6] concerns the target T1, Sodium-dependent serotonin transporter. The test is described as §2. Type of test: tissue-based. Summed up: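 Rat midbrain P2 synaptosomes in ice-cold modified KRH buffer (pH 7.4, with 0.01 mM nialamide). Drug preincubated 30 min at 4 °C, then 15 min at 37 °C. Uptake started with ~5 nM [3H]5-HT (final) and run 5 min. Stopped with cold sodium-free glucosamine buffer and GF/C filtration. IC50 by LIGAND, converted to Ki by Cheng–Prusoff. Mean ± SE of ≥3 experiments.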
Target sequence in this assay (P31652 whole entry, looked up): as the sequence (P31652 whole entry) above
This is another data set of the same source.

Sequence of Norepinephrine transporter (Q9WTR4 whole entry): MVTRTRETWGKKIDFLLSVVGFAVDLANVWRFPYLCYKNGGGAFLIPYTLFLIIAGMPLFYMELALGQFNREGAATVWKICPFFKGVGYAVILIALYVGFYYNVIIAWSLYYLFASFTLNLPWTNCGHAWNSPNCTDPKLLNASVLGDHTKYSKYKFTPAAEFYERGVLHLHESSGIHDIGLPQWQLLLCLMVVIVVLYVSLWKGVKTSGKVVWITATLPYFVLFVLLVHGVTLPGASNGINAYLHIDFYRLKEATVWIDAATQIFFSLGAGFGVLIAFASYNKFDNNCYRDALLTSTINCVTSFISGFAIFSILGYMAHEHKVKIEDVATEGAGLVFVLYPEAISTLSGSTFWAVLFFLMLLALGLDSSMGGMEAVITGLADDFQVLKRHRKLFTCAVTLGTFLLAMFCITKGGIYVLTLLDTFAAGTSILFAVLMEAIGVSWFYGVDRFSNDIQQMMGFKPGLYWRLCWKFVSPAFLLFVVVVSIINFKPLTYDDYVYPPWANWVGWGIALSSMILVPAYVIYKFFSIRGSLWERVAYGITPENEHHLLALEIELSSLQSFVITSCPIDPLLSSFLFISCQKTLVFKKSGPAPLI
Sequence of Monoamine transporters; serotonin & dopamine (Rattus norvegicus) (P23977 whole entry, looked up): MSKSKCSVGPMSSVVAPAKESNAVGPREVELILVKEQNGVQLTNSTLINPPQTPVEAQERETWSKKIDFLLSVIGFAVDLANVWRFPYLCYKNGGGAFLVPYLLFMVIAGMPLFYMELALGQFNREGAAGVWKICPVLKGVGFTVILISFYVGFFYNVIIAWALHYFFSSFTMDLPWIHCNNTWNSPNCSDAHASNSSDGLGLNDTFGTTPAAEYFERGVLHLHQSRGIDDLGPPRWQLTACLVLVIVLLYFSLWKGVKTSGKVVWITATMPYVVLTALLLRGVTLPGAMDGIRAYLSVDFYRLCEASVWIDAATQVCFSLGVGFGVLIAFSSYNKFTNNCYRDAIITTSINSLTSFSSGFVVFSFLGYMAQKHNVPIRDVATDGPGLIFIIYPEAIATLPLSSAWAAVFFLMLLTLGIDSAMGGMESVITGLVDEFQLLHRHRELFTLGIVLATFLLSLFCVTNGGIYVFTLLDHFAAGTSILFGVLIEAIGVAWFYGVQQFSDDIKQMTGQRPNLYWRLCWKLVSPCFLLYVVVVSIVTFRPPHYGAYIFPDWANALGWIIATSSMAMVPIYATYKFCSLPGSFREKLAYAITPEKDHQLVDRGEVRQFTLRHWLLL
Sequence of Monoamine transporters; serotonin & dopamine (Rattus norvegicus) (P31652 whole entry, looked up): as the sequence (P31652 whole entry) above
Sequence of Sodium-dependent dopamine transporter (P23977 whole entry): as the sequence (P23977 whole entry, looked up) above

Consider `CN1CC[C@H](c2ccc(Cl)cc2)[C@@H](CC(=O)NC23CC4CC(CC(C4)C2)C3)C1`, for which the Ki (in general, a measure of affinity in units of concentration, obtained from inhibition or displacement) in test [1] is 1080 nM; in test [2], 376 nM; in test [5] it was 706 nM. Besides, the Ratio in test [3] stood at 2.9; in test [4], 0.53.

With `CN1CC[C@H](c2ccc(Cl)cc2)[C@@H](COC(=O)c2ccccc2)C1`, the Ki in test [1] stood at 389 nM; in test [2], 296 nM; in test [5] it was 273 nM. The Ratio is 1.3 in test [3] and 1.1 in test [4].

As for `CN1CC[C@H](c2ccc(Cl)cc2)[C@@H](CC(=O)O)C1`, the values for the Ki in test [1], in test [2] and in test [5] were 3810 nM, > 10000 nM and 3010 nM, respectively.

For `CC(=O)OC[C@H]1CN(C)CC[C@@H]1c1ccc(Cl)cc1`, the Ki amounted to 235 nM in test [1], 901 nM in test [2] and 599 nM in test [5]. Further, the Ratio in test [3] worked out at 0.26; in test [4], 1.5.

`CCOC(=O)C[C@H]1CN(C)CC[C@@H]1c1ccc(Cl)cc1`: the Ki in test [1] was 101 nM; in test [2], 191 nM; in test [5] it was 79 nM. Besides, the results for the Ratio in test [3] and in test [4] were 0.53 and 2.4, respectively.

Turning to `CN1CC[C@H](c2ccc(Cl)cc2)C(C(=O)N(C)C)C1` (some centres not stated), the Ki was determined as 569 nM in test [1], 18900 nM in test [2] and 2140 nM in test [5]. Also, the figures for the Ratio in test [3] and in test [4] were 0.03 and 8.8, respectively.

Regarding `CN1CC[C@H](c2ccc(Cl)cc2)[C@@H](CC(=O)NCc2ccccc2)C1`, the values for the Ki in test [1], in test [2] and in test [5] were 107 nM, 191 nM and 270 nM, respectively. Further, the figures for the Ratio in test [3] and in test [4] were 0.56 and 0.71, respectively.

With `CN1CC[C@H](c2ccc(Cl)cc2)[C@@H](COC(=O)Nc2ccccc2)C1`, the figures for the Ki in test [1], in test [2] and in test [5] were 33 nM, 1290 nM and 91 nM, respectively. In addition, the Ratio in test [3] stood at 0.026; in test [4] it was 14.

With `CN1CC[C@H](c2ccc(Cl)cc2)[C@@H](CCC(=O)O)C1`, the results for the Ki in test [1], in test [2] and in test [5] were 425 nM, 4540 nM and 1300 nM, respectively. The Ratio amounted to 0.094 in test [3] and 3.5 in test [4].

In the case of `CN1CC[C@H](c2ccc(Cl)cc2)[C@@H](C(=O)O)C1`, the results for the inhibition constant (Ki) in test [6] and in test [2] were 282000 nM and 131000 nM, respectively. The results for the Ratio in test [3] and in test [4] were 2.2 and 0.76, respectively.

With `C=CCOC[C@H]1CN(C)CC[C@@H]1c1ccc(Cl)cc1`, the Ki in test [1] turned out to be 20 nM; in test [2], 231 nM; in test [5], 60 nM. Besides, the figures for the Ratio in test [3] and in test [4] were 0.087 and 3.9, respectively.

Consider `COC(=O)CC[C@H]1CN(C)CC[C@@H]1c1ccc(Cl)cc1`, for which the Ki came to 31 nM in test [1], 255 nM in test [2] and 68 nM in test [5]. For the same compound, the values for the Ratio in test [3] and in test [4] were 0.12 and 3.8, respectively.

Regarding `CN1CC[C@H](c2ccc(Cl)cc2)[C@@H](CCC(=O)NC23CC4CC(CC(C4)C2)C3)C1`, the Ki was 152 nM in test [1], 585 nM in test [2] and 446 nM in test [5]. The figures for the Ratio in test [3] and in test [4] were 0.26 and 1.3, respectively.

For `CN1CC[C@H](c2ccc(Cl)cc2)[C@@H](C(=O)OCCCCCc2ccccc2)C1`, the Ki in test [1] worked out at 382 nM; in test [2], 1790 nM; in test [5], 53 nM. Also, the Ratio in test [3] came to 0.21; in test [4], 34.

Turning to `CN1CC[C@H](c2ccc(Cl)cc2)[C@@H](CC(=O)N(C)Cc2ccccc2)C1`, the Ki in test [1] turned out to be 32 nM; in test [2] it was 66 nM; in test [5], 165 nM. Besides, the figures for the Ratio in test [3] and in test [4] were 0.49 and 0.4, respectively.

Take `CN1CC[C@H](c2ccc(Cl)cc2)[C@@H](C(=O)OC(C)(C)C)C1`: the Ki is 350 nM in test [1], 5750 nM in test [2] and 318 nM in test [5]. Besides, the Ratio was 0.061 in test [3] and 18 in test [4].

For `CN1CC[C@H](c2ccc(Cl)cc2)[C@@H](CC(=O)OCCCc2ccccc2)C1`, the figures for the Ki in test [1], in test [2] and in test [5] were 48 nM, 82 nM and 36 nM, respectively. Also, the Ratio in test [3] turned out to be 0.59; in test [4], 2.3.

As to `CN1CC[C@H](c2ccc(Cl)cc2)[C@@H](COC(=O)NC23CC4CC(CC(C4)C2)C3)C1`, the Ki in test [1] turned out to be 56 nM; in test [2], 37 nM; in test [5], 56 nM. Further, the Ratio was determined as 1.5 in test [3] and 0.66 in test [4].

`CCC[C@H]1CN(C)CC[C@@H]1c1ccc(Cl)cc1`: the Ki came to 6.5 nM in test [1], 228 nM in test [2] and 20 nM in test [5]. Further, the Ratio in test [3] came to 0.029; in test [4] it was 11.

Turning to `CN1CC[C@H](c2ccc(Cl)cc2)C(C(=O)Oc2ccccc2)C1` (some centres not stated), the Ki worked out at 2180 nM in test [1], 2120 nM in test [2] and 906 nM in test [5]. Also, the Ratio in test [3] turned out to be 1; in test [4] it was 2.3.

Consider `CN1CC[C@H](c2ccc(Cl)cc2)[C@@H](CCCO)C1`, for which the Ki amounted to 564 nM in test [1], 2810 nM in test [2] and 16 nM in test [5]. For the same compound, the values for the Ratio in test [3] and in test [4] were 0.2 and 175, respectively.

As for `CN1CC[C@H](c2ccc(Cl)cc2)[C@@H](CC(=O)N(C)C)C1`, the values for the Ki in test [1], in test [2] and in test [5] were 46 nM, 1990 nM and 16 nM, respectively. In addition, the Ratio is 0.023 in test [3] and 125 in test [4].

In test [1], `CN1CC[C@H](c2ccc(Cl)cc2)C(C(=O)N2CCCC2)C1` (some centres not stated) came in with a Ki of 2000 nM. In other words, the single-digit micromolar range.

Turning to `COC(=O)/C=C/[C@H]1CN(C)CC[C@@H]1c1ccc(Cl)cc1`, the Ki came out at 272 nM in test [1], 501 nM in test [2] and 53 nM in test [5]. In addition, the Ratio in test [3] worked out at 0.54; in test [4], 9.5.

As to `CN1CC[C@H](c2ccc(Cl)cc2)[C@@H](CCC(=O)Nc2ccccc2)C1`, the figures for the Ki in test [1], in test [2] and in test [5] were 56 nM, 354 nM and 201 nM, respectively. For the same compound, the Ratio turned out to be 0.16 in test [3] and 1.8 in test [4].

With `CN1CC[C@H](c2ccc(Cl)cc2)[C@@H](CCCF)C1`, the Ki was 356 nM in test [1], 5190 nM in test [2] and 43 nM in test [5]. In addition, the Ratio in test [3] stood at 0.069; in test [4] it was 120.

On to `CNC(=O)C[C@H]1CN(C)CC[C@@H]1c1ccc(Cl)cc1`, for which the figures for the Ki in test [1] and in test [2] were 251 nM and 2270 nM, respectively. Moreover, the Ratio in test [3] stood at 0.11; in test [4], 2.5.

For the compound `CCNC(=O)OC[C@H]1CN(C)CC[C@@H]1c1ccc(Cl)cc1`, the results for the Ki in test [1], in test [2] and in test [5] were 100 nM, 854 nM and 181 nM, respectively. Besides, the Ratio in test [3] worked out at 0.12; in test [4], 4.7.
